Assay [1] can be described thus: Binding affinity to HP duplex DNA 1 (unknown origin) containing c-Myc P2 promoter sequence incubated for 12 hrs at 37 degC in presence of 50 mM pH 7.2 HEPES buffer containing 10 mM MgCl2, 100 mM NaCl and 10% sucrose.
Assay [2] in a line: Binding affinity to fluorescently-labeled HP duplex DNA 2 (unknown origin) containing HIV2 nef gene assessed as formation of stable triplexes at 40 uM in presence of 40 uM RNA 1 (5'-CACCACCACCACC-3') by gel mobility shift assay.
The nature of assay [3]: Binding affinity to fluorescently-labeled HP duplex DNA 2 (unknown origin) containing HIV2 nef gene assessed as formation of stable triplexes at 40 uM by gel mobility shift assay.
Assay [4] can be described thus: Binding affinity to fluorescently-labeled mismatched HP duplex DNA 8 (unknown origin) containing HIV2 nef gene assessed as formation of stable triplexes at 100 uM incubated for 12 hrs at 37 degC in presence of 50 mM pH 7.2 HEPES buffer containing 10 mM MgCl2, 100 mM NaCl and 10% sucrose by gel mobility shift assay. Put shortly:
(§1)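 Triplex formation by gel shift. Oligonucleotide at 100 µM was mixed with fluorescently labeled hairpin duplex at 40 nM in 50 mM HEPES (pH 7.2), 10 mM MgCl2, 100 mM NaCl and 10% sucrose for 12 h at 37 °C. Complexes were resolved on a 15% nondenaturing polyacrylamide gel.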

Assay [5] is described as follows: Binding affinity to fluorescently-labeled mismatched HP duplex DNA 7 (unknown origin) containing HIV2 nef gene assessed as formation of stable triplexes at 100 uM incubated for 12 hrs at 37 degC in presence of 50 mM pH 7.2 HEPES buffer containing 10 mM MgCl2, 100 mM NaCl and 10% sucrose by gel mobility shift assay. Summed up: as §1
The nature of assay [6]: Binding affinity to fluorescently-labeled mismatched HP duplex DNA 6 (unknown origin) containing HIV2 nef gene assessed as formation of stable triplexes at 100 uM incubated for 12 hrs at 37 degC in presence of 50 mM pH 7.2 HEPES buffer containing 10 mM MgCl2, 100 mM NaCl and 10% sucrose by gel mobility shift assay. Put shortly:
as §1

Assay [7] in a line: Binding affinity to fluorescently-labeled mismatched HP duplex DNA 5 (unknown origin) containing HIV2 nef gene assessed as formation of stable triplexes at 100 uM incubated for 12 hrs at 37 degC in presence of 50 mM pH 7.2 HEPES buffer containing 10 mM MgCl2, 100 mM NaCl and 10% sucrose by gel mobility shift assay. Summed up: as §1
A short description of assay [8]: Binding affinity to fluorescently-labeled mismatched HP duplex DNA 4 (unknown origin) containing HIV2 nef gene assessed as formation of stable triplexes at 100 uM incubated for 12 hrs at 37 degC in presence of 50 mM pH 7.2 HEPES buffer containing 10 mM MgCl2, 100 mM NaCl and 10% sucrose by gel mobility shift assay. Summed up:
as §1

A short description of assay [9]: Binding affinity to fluorescently-labeled mismatched HP duplex DNA 3 (unknown origin) containing HIV2 nef gene assessed as formation of stable triplexes at 100 uM incubated for 12 hrs at 37 degC in presence of 50 mM pH 7.2 HEPES buffer containing 10 mM MgCl2, 100 mM NaCl and 10% sucrose by gel mobility shift assay. Summed up:
as §1

A short description of assay [10]: Binding affinity to fluorescently-labeled HP duplex DNA 2 (unknown origin) containing HIV2 nef gene assessed as formation of stable triplexes at 100 uM incubated for 12 hrs at 37 degC in presence of 50 mM pH 7.2 HEPES buffer containing 10 mM MgCl2, 100 mM NaCl and 10% sucrose by gel mobility shift assay. Summed up:
as §1

Assay [11] in a line: Binding affinity to HP duplex DNA 2 (unknown origin) containing HIV2 nef gene sequence incubated for 12 hrs at 37 degC in presence of 50 mM pH 7.2 HEPES buffer containing 10 mM MgCl2, 100 mM KCl and 10% sucrose.
Assay [12] is described as follows: Binding affinity to HP duplex DNA 2 (unknown origin) containing HIV2 nef gene sequence incubated for 12 hrs at 37 degC in presence of 50 mM pH 7.2 HEPES buffer containing 10 mM MgCl2, 100 mM NaCl and 10% sucrose. Put shortly: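 Oligonucleotide binding to a 5'-FAM-labeled hairpin duplex bearing the HIV2 nef sequence. Incubation was 12 h at 37 °C in 50 mM HEPES (pH 7.2) with 10 mM MgCl2, 100 mM NaCl and 10% sucrose. Kd reported in µM.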

Structures are written as SMILES. Active and inactive are the calls of the source. The rule behind the calls is not given here.

As for `Cc1cn([C@H]2C[C@H](OP(=O)(O)OC[C@H]3O[C@@H](n4cnc5c(=S)[nH]c(N)nc54)C[C@@H]3OP(=O)(O)OC[C@H]3O[C@@H](n4cnc5c(=S)[nH]c(N)nc54)C[C@@H]3OP(=O)(O)OC[C@H]3O[C@@H](n4cnc5c(=S)[nH]c(N)nc54)C[C@@H]3OP(=O)(O)OC[C@H]3O[C@@H](n4cc(C)c(=S)[nH]c4=O)C[C@@H]3OP(=O)(O)OC[C@H]3O[C@@H](n4cnc5c(=S)[nH]c(N)nc54)C[C@@H]3OP(=O)(O)OC[C@H]3O[C@@H](n4cnc5c(=S)[nH]c(N)nc54)C[C@@H]3OP(=O)(O)OC[C@H]3O[C@@H](n4cnc5c(=S)[nH]c(N)nc54)C[C@@H]3OP(=O)(O)OC[C@H]3O[C@@H](n4cc(C)c(=S)[nH]c4=O)C[C@@H]3OP(=O)(O)OC[C@H]3O[C@@H](n4cnc5c(=S)[nH]c(N)nc54)C[C@@H]3OP(=O)(O)OC[C@H]3O[C@@H](n4cnc5c(=O)[nH]c(N)nc54)[C@H](O)[C@@H]3O)[C@@H](CO)O2)c(=O)[nH]c1=S`, the Kd in assay [1] was determined as 670 nM.

Consider `Cc1cn([C@H]2C[C@H](OP(=O)(O)OC[C@H]3O[C@@H](n4cnc5c(=S)[nH]c(N)nc54)C[C@@H]3OP(=O)(O)OC[C@H]3O[C@@H](n4cnc5c(=S)[nH]c(N)nc54)C[C@@H]3OP(=O)(O)OC[C@H]3O[C@@H](n4cnc5c(=S)[nH]c(N)nc54)C[C@@H]3OP(=O)(O)OC[C@H]3O[C@@H](n4cc(C)c(=O)[nH]c4=O)C[C@@H]3OP(=O)(O)OC[C@H]3O[C@@H](n4cnc5c(=S)[nH]c(N)nc54)C[C@@H]3OP(=O)(O)OC[C@H]3O[C@@H](n4cnc5c(=S)[nH]c(N)nc54)C[C@@H]3OP(=O)(O)OC[C@H]3O[C@@H](n4cnc5c(=S)[nH]c(N)nc54)C[C@@H]3OP(=O)(O)OC[C@H]3O[C@@H](n4cc(C)c(=O)[nH]c4=O)C[C@@H]3OP(=O)(O)OC[C@H]3O[C@@H](n4cnc5c(=S)[nH]c(N)nc54)C[C@@H]3OP(=O)(O)OC[C@H]3O[C@@H](n4cnc5c(=O)[nH]c(N)nc54)[C@H](O)[C@@H]3O)[C@@H](CO)O2)c(=O)[nH]c1=O`, for which, in assay [1], the Kd came to 7300 nM.

Regarding `Cc1cn([C@H]2C[C@H](OP(=O)(O)OC[C@H]3O[C@@H](n4cnc5c(=O)[nH]c(N)nc54)[C@H](O)[C@@H]3O)[C@@H](COP(=O)(O)O[C@H]3C[C@H](n4cnc5c(=S)[nH]c(N)nc54)O[C@@H]3COP(=O)(O)O[C@H]3C[C@H](n4cnc5c(=S)[nH]c(N)nc54)O[C@@H]3COP(=O)(O)O[C@H]3C[C@H](n4cc(C)c(=S)[nH]c4=O)O[C@@H]3COP(=O)(O)O[C@H]3C[C@H](n4cnc5c(=S)[nH]c(N)nc54)O[C@@H]3COP(=O)(O)O[C@H]3C[C@H](n4cnc5c(=S)[nH]c(N)nc54)O[C@@H]3COP(=O)(O)O[C@H]3C[C@H](n4cc(C)c(=S)[nH]c4=O)O[C@@H]3COP(=O)(O)O[C@H]3C[C@H](n4cnc5c(=S)[nH]c(N)nc54)O[C@@H]3COP(=O)(O)O[C@H]3C[C@H](n4cnc5c(=S)[nH]c(N)nc54)O[C@@H]3COP(=O)(O)O[C@H]3C[C@H](n4cc(C)c(=S)[nH]c4=O)O[C@@H]3COP(=O)(O)O[C@H]3C[C@H](n4cnc5c(=S)[nH]c(N)nc54)O[C@@H]3COP(=O)(O)O[C@H]3C[C@H](n4cnc5c(=S)[nH]c(N)nc54)O[C@@H]3CO)O2)c(=O)[nH]c1=O`, the outcome in [2], in assay [3] and in [10] was Active. Also, the Kd is > 100000 nM in assay [4], 200 nM in assay [11] and 400 nM in assay [12]. The outcome in assay [5], in assay [6], in [7], in assay [8] and in assay [9] was inactive.

(Values after ChEMBL document CHEMBL2311479, “Remarkable stabilization of antiparallel DNA triplexes by strong stacking effects of consecutively modified nucleobases containing thiocarbonyl groups” (Bioorg Med Chem Lett, 2013).)
